Source: ChEMBL document CHEMBL5724801, “EUbOPEN Chemogenomics Library - Multiplex” (2024)
Where “and” joins values, the source holds several entries; their conditions need not be identical. Equal values may be shown once.

Test system: HEK-293T
Assay: Multiplex assay against HEK293T
Assay type: toxicity, cell-based
Details: human
Summary of the method: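 Four dyes were applied at seeding to live cells: Hoechst33342, BioTracker Green Microtubule Cytoskeleton Dye, MitoTracker Red and Annexin V Alexa Fluor 680. Imaging after compound addition used a CQ1 microscope at 37°C and 5% CO2. CellPathfinder machine-learning gating then sorted cells into Hoechst high-intensity objects or normal cells, normal cells into healthy, pyknosed or fragmented nuclei, and pyknosed cells into mitotic or apoptotic, with tubulin, mitochondrial-mass and membrane-permeability phenotypes given as per cents of healthy-nucleus cells.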

[1] = 12 h, 1 µM, compound concentration 1 uM
[2] = 12 h, 10 µM, compound concentration 10 uM
[3] = 24 h, 1 µM, compound concentration 1 uM
[4] = 24 h, 10 µM, compound concentration 10 uM
[5] = 48 h, 1 µM, compound concentration 1 uM
[6] = 48 h, 10 µM, compound concentration 10 uM

In the case of `Cn1ncnc1COc1nn2c(-c3cc(F)ccc3F)nnc2cc1C(C)(C)C`, the “Population Apoptotic (%)” value [1] is reported as 8.93% and 7.56%, the “Population Fragmented Nuclei (%)” value [1] is reported as 2.83% and 4.35% and the “Population Hoechst High Intensity Objects (%)” value [1] is reported as 0%. The “Population Mitochondria Different-Phenotype (%)” value [1] was 29.79% and 46.15%, the “Population Mitotic Cells (%)” value [1] was 91.07% and 92.44% and the “Population Normal (%)” value [1] was 100%. The “Population Pyknosed Nuclei (%)” value [1] was 52.83% and 86.23%, the “Total Cell Count” value [1] was 318 and 138 and the “Population Apoptotic (%)” value [2] was 12.9% and 20.39%. For the same molecule, the “Population Fragmented Nuclei (%)” value [2] was 0.72% and 5.3%, the “Population Healthy Nuclei (%)” value [2] was 43.73% and 16.67% and the “Population Hoechst High Intensity Objects (%)” value [2] was 0%. The “Population Mitotic Cells (%)” value [2] was 87.1% and 79.61%, the “Population Normal (%)” value [2] was 100% and the “Population Pyknosed Nuclei (%)” value [2] was 55.56% and 78.03%. The “Population Tubulin-Different-Phenotype (%)” value [2] was 22.95% and 27.27%, the “Total Cell Count” value [2] was 279 and 132 and the “Population Apoptotic (%)” value [3] was 10.85% and 17.5%. For the same molecule, the “Population Fragmented Nuclei (%)” value [3] was 2.35% and 3.27%, the “Population Hoechst High Intensity Objects (%)” value [3] was 0% and the “Population Mitochondria Different-Phenotype (%)” value [3] was 20.12% and 10.71%. The “Population Mitotic Cells (%)” value [3] was 89.15% and 82.5%, the “Population Normal (%)” value [3] was 100% and the “Population Pyknosed Nuclei (%)” value [3] was 27.56% and 78.43%. The “Population Tubulin-Different-Phenotype (%)” value [3] was 23.17% and 10.71%, the “Population Apoptotic (%)” value [4] was 25.69% and 29.36% and the “Population Fragmented Nuclei (%)” value [4] was 1.85% and 4.23%. For the same molecule, the “Population Hoechst High Intensity Objects (%)” value [4] was 0.52% and 0%, the “Population Mitochondria Different-Phenotype (%)” value [4] was 34.22% and 18.52% and the “Population Mitotic Cells (%)” value [4] was 74.31% and 70.64%. The “Population Normal (%)” value [4] was 99.48% and 100%, the “Population Pyknosed Nuclei (%)” value [4] was 28.76% and 76.76% and the “Population Tubulin-Different-Phenotype (%)” value [4] was 50.19% and 33.33%. The “Total Cell Count” value [4] was 381 and 142, the “Population Apoptotic (%)” value [5] was 9.38% and 21.84% and the “Population Fragmented Nuclei (%)” value [5] was 2.19% and 2.84%. For the same molecule, the “Population Healthy Nuclei (%)” value [5] was 86.12% and 47.73%, the “Population Hoechst High Intensity Objects (%)” value [5] was 0% and 0.56% and the “Population Mitochondria Different-Phenotype (%)” value [5] was 20.57% and 32.14%. The “Population Mitotic Cells (%)” value [5] was 90.62% and 78.16%, the “Population Normal (%)” value [5] was 100% and 99.44% and the “Population Apoptotic (%)” value [6] was 22.83% and 17.39%. For the same molecule, the “Population Fragmented Nuclei (%)” value [6] was 1.92%, the “Population Healthy Nuclei (%)” value [6] was 77.76% and 53.85% and the “Population Hoechst High Intensity Objects (%)” value [6] was 0.32% and 0%. The “Population Mitochondria Different-Phenotype (%)” value [6] was 45.27% and 57.14%, the “Population Mitotic Cells (%)” value [6] was 77.17% and 82.61% and the “Population Normal (%)” value [6] was 99.68% and 100%. For the same molecule, the “Population Pyknosed Nuclei (%)” value [6] was 20.32% and 44.23%.
For `CC(=O)Nc1cccc2c1c(Sc1ccc(Cl)cc1)c(C)n2CC(=O)O` [AZD1981], the “Population Apoptotic (%)” value [1] was 37% and 60%, the “Population Fragmented Nuclei (%)” value [1] was 6% and 5% and the “Population Healthy Nuclei (%)” value [1] was 81% and 80%. For the same molecule, the “Population Hoechst High Intensity Objects (%)” value [1] was 6% and 8%, the “Population Membrane Permeable-Phenotype (%)” value [1] was 0% and the “Population Mitochondria Different-Phenotype (%)” value [1] was 46% and 57%. The “Population Mitotic Cells (%)” value [1] was 62% and 40%, the “Population Normal (%)” value [1] was 93% and 91% and the “Population Pyknosed Nuclei (%)” value [1] was 11% and 13%. For the same molecule, the “Population Tubulin-Different-Phenotype (%)” value [1] was 28% and 18%, the “Total Cell Count” value [1] was 405 and 314 and the “Population Apoptotic (%)” value [2] was 38% and 60%. The “Population Fragmented Nuclei (%)” value [2] was 8% and 6%, the “Population Healthy Nuclei (%)” value [2] was 78% and 77% and the “Population Hoechst High Intensity Objects (%)” value [2] was 7% and 15%. The “Population Membrane Permeable-Phenotype (%)” value [2] was 0%, the “Population Mitochondria Different-Phenotype (%)” value [2] was 44% and 60% and the “Population Mitotic Cells (%)” value [2] was 61% and 39%. The “Population Normal (%)” value [2] was 92% and 84%, the “Population Pyknosed Nuclei (%)” value [2] was 12% and 15% and the “Population Tubulin-Different-Phenotype (%)” value [2] was 29% and 26%. For the same molecule, the “Total Cell Count” value [2] was 403 and 318, the “Population Apoptotic (%)” value [3] was 20% and 54% and the “Population Fragmented Nuclei (%)” value [3] was 9% and 7%. For the same molecule, the “Population Healthy Nuclei (%)” value [3] was 80%, the “Population Hoechst High Intensity Objects (%)” value [3] was 2% and 9% and the “Population Membrane Permeable-Phenotype (%)” value [3] was 0%. For the same molecule, the “Population Mitochondria Different-Phenotype (%)” value [3] was 33% and 42%, the “Population Mitotic Cells (%)” value [3] was 79% and 45% and the “Population Normal (%)” value [3] was 97% and 90%. The “Population Pyknosed Nuclei (%)” value [3] was 9% and 11%, the “Population Tubulin-Different-Phenotype (%)” value [3] was 23% and 16% and the “Total Cell Count” value [3] was 568 and 398. For the same molecule, the “Population Apoptotic (%)” value [4] was 40% and 59%, the “Population Fragmented Nuclei (%)” value [4] was 7% and 8% and the “Population Healthy Nuclei (%)” value [4] was 79% and 81%. For the same molecule, the “Population Hoechst High Intensity Objects (%)” value [4] was 4% and 12%, the “Population Membrane Permeable-Phenotype (%)” value [4] was 0% and the “Population Mitochondria Different-Phenotype (%)” value [4] was 28% and 45%. The “Population Mitotic Cells (%)” value [4] was 59% and 40%, the “Population Normal (%)” value [4] was 95% and 87% and the “Population Pyknosed Nuclei (%)” value [4] was 13% and 9%. For the same molecule, the “Population Tubulin-Different-Phenotype (%)” value [4] was 25% and 19%, the “Total Cell Count” value [4] was 526 and 387 and the “Population Apoptotic (%)” value [5] was 21% and 38%. The “Population Fragmented Nuclei (%)” value [5] was 15% and 13%, the “Population Healthy Nuclei (%)” value [5] was 78% and 79% and the “Population Hoechst High Intensity Objects (%)” value [5] was 1% and 3%. For the same molecule, the “Population Membrane Permeable-Phenotype (%)” value [5] was 1%, the “Population Mitochondria Different-Phenotype (%)” value [5] was 18% and 20% and the “Population Mitotic Cells (%)” value [5] was 78% and 61%. For the same molecule, the “Population Normal (%)” value [5] was 98% and 96%, the “Population Pyknosed Nuclei (%)” value [5] was 6% and the “Population Tubulin-Different-Phenotype (%)” value [5] was 10% and 12%. For the same molecule, the “Total Cell Count” value [5] was 908 and 570, the “Population Apoptotic (%)” value [6] was 37% and 33% and the “Population Fragmented Nuclei (%)” value [6] was 14% and 16%. The “Population Healthy Nuclei (%)” value [6] was 78%, the “Population Hoechst High Intensity Objects (%)” value [6] was 2% and 4% and the “Population Membrane Permeable-Phenotype (%)” value [6] was 0%. The “Population Mitochondria Different-Phenotype (%)” value [6] was 18% and 26%, the “Population Mitotic Cells (%)” value [6] was 62% and 66% and the “Population Normal (%)” value [6] was 97% and 95%. For the same molecule, the “Population Pyknosed Nuclei (%)” value [6] was 7% and 5%, the “Population Tubulin-Different-Phenotype (%)” value [6] was 11% and the “Total Cell Count” value [6] was 751 and 556.
